Source: PubChem
Apaf-1 inh: inhibitors of human Apaf-1 apoptosome; O14727; reconstituted apoptosome caspase-3 activity, DEVD-Rh110 fluorescence; inhibition, % at 20 µM; hit rate 0.71% among 330,000; AID 489030; active = inhibition of at least 40% at 20 µM
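Material: reconstituted apoptosome with Apaf-1, cytochrome c, caspase-9, procaspase-3, dATP; medium: pH 7.5 Hepes buffer with CHAPS, BSA, DTT; also added: cytochrome c and DEVD-Rh110 substrate; timing: 30 min plus 50 min, RT; signal: Rh110 fluorescence intensity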
UBC13 polyUb: human UBC13 polyubiquitination inhibition; UBC13 polyubiquitin chain formation, TR-FRET; inhibition, % at 20 µM; hit rate 0.47% among 330,000; AID 485273; in the data active = inhibition above about 45%, passing the limit was not always enough
MEKK2 WT-MEK5: raises or lowers MEK5 binding to wildtype human MEKK2 PB1 domain; binding response (% of control), % at 10 µM; Q9Y2U5; bead flow cytometry, Alexa488-MEK5 binding to MEKK2 WT; actives lie on both sides; hit rate 1.1% among 290,000; in the data active = binding response below about 67% or above about 130%
MEKK2 mut-MEK5: signal of MEK5 binding to mutant human MEKK2 PB1 domain | bead flow cytometry, Alexa488-MEK5 binding to MEKK2 mutant | percent response, % at 10 µM | hit rate 0.35% among 290,000 | AID 1530; in the data active = percent response above about 24%, passing the limit was not always enough
MEKK3 PB1 HTS: MEKK3-MEK5 PB1 interaction, increase or decrease | binding response (% of control), % at 10 µM | hit rate 1.4% among 290,000 | bead-based flow cytometry, Alexa488-MEK5 binding to MEKK3; actives lie on both sides; 0 = blocked by unlabeled MEK5, 100 = vehicle | Q99759;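 active = binding response more than 3 SD above or below the average of its plate-row segment, actives on both sides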;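 note: Alexa488 bead fluorescence after subtracting the streptavidin-only scavenger bead signal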
Apaf-1 inh conf2: confirmation of Apaf-1 inhibitors. shares compounds with Apaf-1 inh. reconstituted apoptosome, caspase-3 DEVD-Rh110 fluorescence. inhibition, % at 20 µM. hit rate 25% among 1,800;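 active = mean inhibition of at least 40% at 20 µM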
Rh110 interf inh: interferes with Rh110 fluorescence, flagging false Apaf-1 inhibitors | shares compounds with Apaf-1 inh | Rh110 fluorescence interference, quenched caspase reaction | activation (fluorescence interference), % at 20 µM | 1,800 tested, under 10 active | AID 504615;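 active = signal rise of 40% or more at 20 µM, treated as a fluorescence artifact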
Fluor interf inh: Apaf-1 inhibitor counter-screen fluorescence artifact; shares compounds with Apaf-1 inh; fluorescence interference counterscreen, Apaf-1 assay format; IC50, µM; 460 tested, under 10 active; AID 588538; call rule not given here
Of the large screens only hits and unclear results are named; the others gave an inactive call (follow-up assays come after a bar, where shown). Rows were chosen to be rich in hits. Some 2.9% of all compounds tested hit in one or more screens of this group.

O=C1C(Nc2ccccc2)=C(N2CCCCC2)C(=O)c2ccccc21	Apaf-1 inh 93 | Apaf-1 inh conf2 90 | Rh110 interf inh inactive | Fluor interf inh inactive
CC(C)c1ccc2nc(SCC(=O)NCC3CCCO3)c(C#N)cc2c1 (centres undefined)	none
CCOc1cc(/C=C2/C(=O)N(c3ccccc3)N=C2C)ccc1OC(=O)c1ccco1	Apaf-1 inh 96.9 | Apaf-1 inh conf2 inactive | Rh110 interf inh inactive
O=C(O)CN(c1ccccc1)S(=O)(=O)c1cc(C(F)(F)F)cc(C(F)(F)F)c1	none
c1cc2c3c(cccc3c1)NC1(CCC3(CC1)Nc1cccc4cccc(c14)N3)N2	Apaf-1 inh 40 | Apaf-1 inh conf2 45 | Rh110 interf inh inactive | Fluor interf inh inactive
CCN(C(=S)Nc1ccc(Oc2ccccc2)cc1)c1ccccc1	none
O=C(O)CC1S/C(=N/N=C/c2ccc(-c3ccc(Cl)cc3[N+](=O)[O-])o2)NC1=O (centres undefined)	Apaf-1 inh 52.1 | Apaf-1 inh conf2 inactive | Rh110 interf inh inactive
O=C(Cc1cc(=O)[nH][nH]1)N/N=C/c1cccc2ccccc12	Apaf-1 inh 54 | Apaf-1 inh conf2 inactive | Rh110 interf inh inactive
Cc1ccc(C)c2nc3sc(C(=O)O)cc3cc12	none
O=C(C[n+]1ccccc1)N/N=C/c1ccccc1[N+](=O)[O-]	none
CCOc1ccccc1NC(=O)c1cc(-c2ccccn2)nc2ccccc12	Apaf-1 inh 53 (no result: MEKK2 WT-MEK5, MEKK2 mut-MEK5, MEKK3 PB1 HTS) | Apaf-1 inh conf2 inactive | Rh110 interf inh inactive
CCOc1ccccc1NC(=O)NCc1ccccc1	none
O=C(NNc1cc(N2CCCC2)nc(N2CCCC2)n1)c1ccc([N+](=O)[O-])cc1	Apaf-1 inh 97.6 | Apaf-1 inh conf2 75.7 | Rh110 interf inh inactive | Fluor interf inh inactive
CCOc1cc(C2C(C(C)=O)=C(O)C(=O)N2CCc2c[nH]c3ccccc23)ccc1O (centres undefined)	Apaf-1 inh 49 | Apaf-1 inh conf2 inactive | Rh110 interf inh inactive
CCN(CC)S(=O)(=O)c1cccc(C(=O)NCC2CCCO2)c1 (centres undefined)	none
CC1=NN(c2ccc(C)c(C)c2)C(=O)/C1=C/c1ccc2c(c1)n(C)c(=O)n2C	Apaf-1 inh 93.7 | Apaf-1 inh conf2 inactive | Rh110 interf inh inactive
COc1ccc(/C=C2/C(=O)N(c3cccc(F)c3)N=C2C)c(OC)c1	Apaf-1 inh 89.7 | Apaf-1 inh conf2 inactive | Rh110 interf inh inactive
C/C(=N\Nc1ccc(C(=O)O)cc1)c1ccc(Br)cc1	none
O=C(CCNC(=O)C1CCN(S(=O)(=O)c2ccc(F)cc2)CC1)NCc1ccncc1	none
Cc1ccc2[nH]c3c(c2c1)CN(C(=O)CN1CCCc2ccccc21)CC3	Apaf-1 inh 78.5 | Apaf-1 inh conf2 inactive | Rh110 interf inh inactive
CCC1CCCCN1C(=O)c1cc(COc2ccc(-n3cncn3)cc2)on1 (centres undefined)	none
CC(C)(C)N1C(=O)c2ccc(C(=O)Nc3cc(C(=O)O)cc(C(=O)O)c3)cc2C1=O	none
CCc1ccc(OCC(=O)N/N=C2\CC(=O)c3ccccc32)cc1	Apaf-1 inh 83.6 | Apaf-1 inh conf2 54.1 | Rh110 interf inh inactive | Fluor interf inh inactive
CN(C)CCNc1nc2sc3c(c2c(=O)n1-c1ccccc1)CCCCC3	none
CN(Cc1ccccc1)C(=O)CN1C(=O)NC(C)(c2ccc(C(C)(C)C)cc2)C1=O (centres undefined)	Apaf-1 inh 41.7 | Apaf-1 inh conf2 inactive | Rh110 interf inh inactive
CCN(C(=S)NC(=O)c1ccco1)c1cccc2ccccc12	Apaf-1 inh 82.5 (no result: MEKK2 WT-MEK5, MEKK2 mut-MEK5, MEKK3 PB1 HTS) | Apaf-1 inh conf2 inactive | Rh110 interf inh inactive
O=C(CN1CCN(C(=O)c2c(F)cccc2F)CC1)Nc1ccccc1C(F)(F)F	none
Cc1ccc(S(=O)(=O)N2CCN(S(=O)(=O)N3CCC(C)CC3)CC2)c(C)c1	none
